Values after ≈ are worked out from the molar mass of the structure shown.
What was measured:
[1] = Aqueous solubility of the compound in phosphate buffer at pH 7.4; type: physicochemical
Outline: (§1)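 Excess solid was stirred for 3 h in pH 1.2 hydrochloric acid or pH 7.4 phosphate buffer, then filtered through 0.45 μm. Absorbance at the UV maximum was compared with a methanol standard, C′ = A′C/A, with values reported in mg/mL. Determined at 30 °C; mean ± SD, n = 3.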

[2] = test system: Cryptococcus neoformans; assay: Antimicrobial activity against Cryptococcus neoformans 32609 after 72 hrs by serial dilution method; type: functional; details: Cryptococcus neoformans, 32609, 72 h
Outline: (§2)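 Broth serial dilution MIC in 96-well plates following NCCLS/CLSI methods. Compounds were dissolved in DMSO and serially diluted in growth medium, with incubation at 35 °C. […] C. parapsilosis 22019 served as the quality-control strain in each assay.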

[3] = test system: Candida albicans; assay: Antimicrobial activity against fluconazole-resistant Candida albicans J18 after 24 hrs by serial dilution method; type: functional; details: J18, 24 h
Outline: (§3)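 Broth serial-dilution MIC in 96-well plates following NCCLS guidance. Compounds were dissolved in DMSO and serially diluted in growth medium. Clinical isolates came from a hospital collection. […] C. parapsilosis ATCC 22019 served as the quality-control strain in each assay.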

[4] = test system: Nakaseomyces glabratus; assay: Antimicrobial activity against Candida glabrata 537 after 24 hrs by serial dilution method; type: functional; details: Nakaseomyces glabratus, 537, 24 h; outline: as §2
[5] = test system: Candida albicans; assay: Antimicrobial activity against fluconazole-resistant Candida albicans 100 after 24 hrs by serial dilution method; type: functional; details: Candida albicans, 100, 24 h; outline: as §3
[6] = test system: Candida parapsilosis; assay: Antimicrobial activity against Candida parapsilosis 22019 after 24 hrs by serial dilution method; type: functional; details: Lodderomyces parapsilosis, 22019, 24 h; outline: as §2
[7] = Aqueous solubility of the compound in hydrochloric acid solution at pH 1.2; type: physicochemical; outline: as §1
[8] = test system: Candida albicans; assay: Antimicrobial activity against Candida albicans SC5314 after 24 hrs by serial dilution method; type: functional; details: SC5314, 24 h; outline: as §2
[9] = test system: Aspergillus fumigatus; assay: Antimicrobial activity against Aspergillus fumigatus 7544 after 48 hrs by serial dilution method; type: functional; details: Aspergillus fumigatus, 7544, 48 h; outline: as §2
[10] = test system: Candida albicans; assay: Antimicrobial activity against fluconazole-resistant Candida albicans J38 after 24 hrs by serial dilution method; type: functional; details: J38, 24 h; outline: as §3
[11] = test system: Candida albicans; assay: Antimicrobial activity against fluconazole-resistant Candida albicans 103 after 24 hrs by serial dilution method; type: functional; details: Candida albicans, 103, 24 h; outline: as §3
[12] = test system: Candida albicans; assay: Antimicrobial activity against Candida albicans Y0109 after 24 hrs by serial dilution method; type: functional; details: Y0109, 24 h; outline: as §2
[13] = test system: Candida albicans; assay: Antimicrobial activity against fluconazole-resistant Candida albicans J28 after 24 hrs by serial dilution method; type: functional; details: J28, 24 h; outline: as §3
[14] = target: Voltage-gated inwardly rectifying potassium channel KCNH2 (Homo sapiens, UniProt Q12809); assay: Inhibition of human ERG expressed in CHO cells by whole-cell patch clamp assay; type: cell-based
[15] = test system: Candida albicans; assay: Antimicrobial activity against fluconazole-resistant Candida albicans 103 infected in ICR mouse assessed as mean survival days at 0.5 mg/kg, po qd for 5 days starting 2 hrs post infection (reference value: 1.5 +/- 0.53 days); type: functional
[16] = test system: Candida albicans; assay: Antimicrobial activity against Candida albicans SC5314 infected in ICR mouse assessed as mean survival days at 0.5 mg/kg, po qd for 5 days starting 2 hrs post infection (reference value: 5.2 +/- 2.35 days starting 2 hrs post infection); type: functional
Outline: (§4)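 Reference arm of the systemic C. albicans SC5314 model: female ICR mice (18−22 g, n = 10) were infected iv with 0.2 mL of 5 × 10⁶ CFU/mL. Fluconazole was given orally in distilled water, qd for 5 days from 2 h post-infection. Mean survival days were scored over 30 days.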

[17] = test system: Candida albicans; assay: Antimicrobial activity against Candida albicans SC5314 infected in ICR mouse assessed as mean survival days at 0.5 mg/kg, po qd for 5 days starting 2 hrs post infection (reference value: 9.0 +/- 0.67 days); type: functional; outline: as §4
[18] = test system: Candida albicans; assay: Ratio of fluconazole MIC to compound MIC for fluconazole-resistant Candida albicans J18 after 24 hrs by serial dilution method; type: functional
[19] = test system: Candida albicans; assay: Ratio of fluconazole MIC to compound MIC for fluconazole-resistant Candida albicans 103 after 24 hrs by serial dilution method; type: functional
[20] = test system: Candida albicans; assay: Ratio of fluconazole MIC to compound MIC for fluconazole-resistant Candida albicans 100 after 24 hrs by serial dilution method; type: functional

Sequence of Voltage-gated inwardly rectifying potassium channel KCNH2 (Q12809 whole entry): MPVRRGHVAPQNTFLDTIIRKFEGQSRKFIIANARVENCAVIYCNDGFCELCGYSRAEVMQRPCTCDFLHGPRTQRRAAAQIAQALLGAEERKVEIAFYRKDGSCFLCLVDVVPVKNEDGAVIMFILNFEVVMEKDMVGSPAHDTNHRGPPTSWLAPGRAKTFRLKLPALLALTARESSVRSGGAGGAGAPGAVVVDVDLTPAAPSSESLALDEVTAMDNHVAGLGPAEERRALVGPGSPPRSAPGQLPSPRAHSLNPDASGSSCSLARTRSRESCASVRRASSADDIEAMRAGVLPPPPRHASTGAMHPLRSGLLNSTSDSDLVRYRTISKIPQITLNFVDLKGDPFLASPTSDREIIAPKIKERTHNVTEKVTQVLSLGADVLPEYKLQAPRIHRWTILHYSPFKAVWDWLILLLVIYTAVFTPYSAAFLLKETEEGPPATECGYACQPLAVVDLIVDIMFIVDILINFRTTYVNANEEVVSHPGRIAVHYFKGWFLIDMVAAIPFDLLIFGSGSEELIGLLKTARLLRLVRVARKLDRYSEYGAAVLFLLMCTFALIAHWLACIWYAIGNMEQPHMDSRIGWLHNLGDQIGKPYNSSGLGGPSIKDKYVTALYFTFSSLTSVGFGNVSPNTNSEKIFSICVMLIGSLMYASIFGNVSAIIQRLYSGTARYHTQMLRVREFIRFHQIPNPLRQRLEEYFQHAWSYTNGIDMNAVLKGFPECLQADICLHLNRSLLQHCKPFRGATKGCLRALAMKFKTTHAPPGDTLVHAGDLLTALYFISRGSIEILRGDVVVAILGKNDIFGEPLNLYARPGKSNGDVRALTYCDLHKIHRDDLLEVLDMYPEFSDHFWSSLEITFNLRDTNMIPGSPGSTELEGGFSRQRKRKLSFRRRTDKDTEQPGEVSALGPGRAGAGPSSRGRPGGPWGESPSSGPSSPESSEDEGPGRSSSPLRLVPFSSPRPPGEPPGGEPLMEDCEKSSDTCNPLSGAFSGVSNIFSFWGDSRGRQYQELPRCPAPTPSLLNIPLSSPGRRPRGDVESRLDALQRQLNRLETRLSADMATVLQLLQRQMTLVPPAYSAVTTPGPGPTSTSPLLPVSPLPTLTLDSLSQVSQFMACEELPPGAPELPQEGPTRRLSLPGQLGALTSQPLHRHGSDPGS

Structure (SMILES) | solubility [1] [µg/mL] | MIC [2] [µg/mL] | MIC [3] [µg/mL] | MIC [4] [µg/mL] | MIC [5] [µg/mL] | MIC [6] [µg/mL] | solubility [7] [µg/mL] | MIC [8] [µg/mL] | MIC [9] [µg/mL] | MIC [10] [µg/mL] | MIC [11] [µg/mL] | MIC [12] [µg/mL] | MIC [13] [µg/mL] | IC50 [14] [µM] | Survival [15] [days] | Survival [16] [days] | Survival [17] [days] | Ratio [18] | Ratio [19] | Ratio [20]
CS(=O)(=O)O.C[C@@H](N1CCc2nc(-c3cncnc3)sc2C1)[C@](O)(Cn1cncn1)c1ccc(F)cc1F | 12000 | – | – | – | – | – | – | – | – | – | – | – | – | – | – | – | – | – | – | –
C[C@@H](N1CCc2nc(-c3cncnc3)sc2C1)[C@](O)(Cn1cncn1)c1ccc(F)cc1F.O=P(O)(O)O | 8330 | – | – | – | – | – | – | – | – | – | – | – | – | – | – | – | – | – | – | –
C[C@@H](n1cnc2cc(Cl)ccc2c1=O)[C@](O)(Cn1cncn1)c1ccc(F)cc1F [ALBACONAZOLE] | – | ≤ 0.0312 | > 16 | ≤ 0.0312 | 8 (≈ 18.5 µM) | 0.0156 (≈ 0.0361 µM) | 1 (≈ 2.32 µM) | 0.0078 (≈ 0.0181 µM) | 0.5 (≈ 1.16 µM) | ≤ 0.0312 | 4 (≈ 9.26 µM) | ≤ 0.0312 | ≤ 0.0312 | – | – | – | – | – | – | –
C[C@@H](N1CCn2nc(-c3cccnc3)nc2C1)[C@](O)(Cn1cncn1)c1ccc(F)cc1F | 1820 (≈ 4010 µM) | 0.0312 (≈ 0.0691 µM) | – | 0.0312 (≈ 0.0691 µM) | – | 0.0312 (≈ 0.0691 µM) | 5900 (≈ 13000 µM) | 0.0312 (≈ 0.0691 µM) | 32 (≈ 70.7 µM) | – | – | 0.0312 (≈ 0.0691 µM) | – | – | – | – | – | – | – | –
CCC(C)n1ncn(-c2ccc(N3CCN(c4ccc(OCC5COC(Cn6cncn6)(c6ccc(Cl)cc6Cl)O5)cc4)CC3)cc2)c1=O (racemic) [ITRACONAZOLE] | – | – | – | – | – | – | – | – | – | – | – | – | – | > 40 | – | – | – | – | – | –
C[C@@H](N1CCc2nc(-c3cncnc3)sc2C1)[C@](O)(Cn1cncn1)c1ccc(F)cc1F | 3090 (≈ 6590 µM) | 0.0625 (≈ 0.133 µM) | > 16 | 0.0625 (≈ 0.133 µM) | > 16 | 0.0625 (≈ 0.133 µM) | 14700 (≈ 31300 µM) | 0.0156 (≈ 0.0332 µM) | 1 (≈ 2.13 µM) | ≤ 0.0312 | 8 (≈ 17 µM) | 0.0156 (≈ 0.0332 µM) | 0.0625 (≈ 0.133 µM) | – | – | – | – | – | – | –
OC(Cn1cncn1)(Cn1cncn1)c1ccc(F)cc1F [FLUCONAZOLE] | – | 0.5 (≈ 1.63 µM) | > 1020 | 0.25 (≈ 0.816 µM) | 512 (≈ 1670 µM) | 1 (≈ 3.27 µM) | – | 0.5 (≈ 1.63 µM) | > 64 | > 4 | > 1020 | 0.5 (≈ 1.63 µM) | > 4 | – | 2.3 | 11.7 | 13.1 | – | – | –
C[C@@H](N1CCc2nc(-c3cccnc3)sc2C1)[C@](O)(Cn1cncn1)c1ccc(F)cc1F | 2360 (≈ 5040 µM) | 0.0625 (≈ 0.133 µM) | – | 0.125 (≈ 0.267 µM) | – | 0.125 (≈ 0.267 µM) | 10100 (≈ 21500 µM) | 0.0312 (≈ 0.0667 µM) | 2 (≈ 4.27 µM) | – | – | 0.0312 (≈ 0.0667 µM) | – | – | – | – | – | – | – | –
C[C@@H](c1nc(-c2ccc(C#N)cc2)cs1)[C@](O)(Cn1cncn1)c1ccc(F)cc1F [RAVUCONAZOLE] | – | ≤ 0.0625 | – | ≤ 0.125 | – | 0.125 (≈ 0.286 µM) | 3 (≈ 6.86 µM) | 0.0625 (≈ 0.143 µM) | 1 (≈ 2.29 µM) | – | – | 0.0625 (≈ 0.143 µM) | – | – | – | – | – | – | – | –
C[C@@H](N1CCn2nc(-c3ccccc3)nc2C1)[C@](O)(Cn1cncn1)c1ccc(F)cc1F | 97 (≈ 215 µM) | 0.125 (≈ 0.277 µM) | > 32 | 0.125 (≈ 0.277 µM) | > 32 | 0.125 (≈ 0.277 µM) | 316 (≈ 700 µM) | 0.0625 (≈ 0.138 µM) | 32 (≈ 70.9 µM) | 0.0625 (≈ 0.138 µM) | > 32 | 0.125 (≈ 0.277 µM) | 0.5 (≈ 1.11 µM) | – | – | – | – | 16 | 16 | 16
C[C@@H](c1ncncc1F)[C@](O)(Cn1cncn1)c1ccc(F)cc1F [VORICONAZOLE] | 682 (≈ 1950 µM) | 0.0625 (≈ 0.179 µM) | > 16 | ≤ 0.125 | > 16 | 0.125 (≈ 0.358 µM) | 1260 (≈ 3620 µM) | ≤ 0.0625 | 2 (≈ 5.73 µM) | 0.0625 (≈ 0.179 µM) | > 16 | 0.0625 (≈ 0.179 µM) | 0.0625 (≈ 0.179 µM) | – | – | – | – | – | – | –
C[C@@H](N1CCc2nc(-c3cncnc3)sc2C1)[C@](O)(Cn1cncn1)c1ccc(F)cc1F.Cl | 14800 | – | – | – | – | – | – | – | – | – | – | – | – | – | – | – | – | – | – | –
C[C@@H](N1CCc2nc(-c3ccccc3)sc2C1)[C@](O)(Cn1cncn1)c1ccc(F)cc1F | 130 (≈ 278 µM) | 0.125 (≈ 0.267 µM) | – | 0.5 (≈ 1.07 µM) | – | 0.5 (≈ 1.07 µM) | 1250 (≈ 2670 µM) | 0.5 (≈ 1.07 µM) | 16 (≈ 34.2 µM) | – | – | 0.5 (≈ 1.07 µM) | – | – | – | – | – | – | – | –
C[C@@H](N1CCc2nc(-c3cncnc3)sc2C1)[C@](O)(Cn1cncn1)c1ccc(F)cc1F.Cc1ccc(S(=O)(=O)O)cc1 | 5800 | – | – | – | – | – | – | – | – | – | – | – | – | – | – | – | – | – | – | –
C[C@@H](N1CCn2nnc(Br)c2C1)[C@](O)(Cn1cncn1)c1ccc(F)cc1F | – | ≤ 0.0625 | > 32 | 0.25 (≈ 0.55 µM) | > 32 | 0.125 (≈ 0.275 µM) | – | ≤ 0.0312 | 8 (≈ 17.6 µM) | 0.25 (≈ 0.55 µM) | > 32 | 0.0625 (≈ 0.138 µM) | 2 (≈ 4.4 µM) | – | – | – | – | 16 | 16 | 16

Source: ChEMBL document CHEMBL3259614, “Design, synthesis, and structure-activity relationship studies of novel fused heterocycles-linked triazoles with good activity and water solubility” (J Med Chem, 2014)
